Measurements taken from ChEMBL document CHEMBL2331432, “Synthesis and dual biological effects of hydroxycinnamoyl phenylalanyl/prolyl hydroxamic acid derivatives as tyrosinase inhibitor and antioxidant” (Bioorg Med Chem Lett, 2013).
Activity calls are given as the source filed them. The calls are words filed in the database; no cut-off is given here.

What was measured:
[1] = Toxicity against mouse Mel-Ab cells at 100 uM by CCK-8 assay
[2] = Antioxidant activity assessed as inhibition of lipid peroxidation after 48 hrs by ferric thiocyanate assay; format: functional
In short: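 Lipid peroxidation run in an emulsified system with antioxidant at 90 µM final, 50 °C in the dark for 48 h. Ferric thiocyanate read-out: absorbance at 500 nm 3 min after colour development. Trolox as positive control. Triplicate, mean with standard error.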

[3] = (§1) Inhibition of TPA-stimulated melanogenesis in mouse Mel-Ab cells at 100 uM after 4 days; format: functional; details: 96 h
[4] = target: T1, Tyrosinase (Agaricus bisporus) (UniProt O42713); assay: Inhibition of mushroom tyrosinase using L-DOPA substrate at 50 to 100 uM incubated for 10 mins
T1 sequence (whole entry): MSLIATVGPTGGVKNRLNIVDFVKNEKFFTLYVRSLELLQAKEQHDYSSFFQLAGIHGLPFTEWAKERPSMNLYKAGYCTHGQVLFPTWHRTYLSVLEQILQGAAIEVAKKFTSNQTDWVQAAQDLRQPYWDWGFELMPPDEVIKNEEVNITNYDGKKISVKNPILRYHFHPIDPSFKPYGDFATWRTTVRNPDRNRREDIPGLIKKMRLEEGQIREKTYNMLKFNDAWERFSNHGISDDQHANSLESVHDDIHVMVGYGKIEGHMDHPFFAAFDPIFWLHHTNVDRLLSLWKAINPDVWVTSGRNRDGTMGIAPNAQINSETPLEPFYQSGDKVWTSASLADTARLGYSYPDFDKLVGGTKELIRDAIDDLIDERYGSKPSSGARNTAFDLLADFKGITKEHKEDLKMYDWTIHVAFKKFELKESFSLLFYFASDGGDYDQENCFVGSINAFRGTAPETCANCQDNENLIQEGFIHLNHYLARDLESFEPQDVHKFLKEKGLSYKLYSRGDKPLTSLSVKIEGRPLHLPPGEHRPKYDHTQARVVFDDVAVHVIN
In short: (§2)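 Mushroom tyrosinase (25 µL of 100 µg/mL aqueous solution) added to 0.1 M phosphate buffer pH 6.8, 2.5 mM L-DOPA (stock), water and inhibitor in DMSO. Incubated 25 °C for 10 min, absorbance at 475 nm. %inhibition = (1−A/B)×100 against a DMSO-only reference. Single-point tests at 50 or 100 µM; kojic acid as reference. Triplicate, mean with standard error.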

[5] = tested on: Radical scavenging activity; assay: Antioxidant activity assessed as DPPH radical scavenging activity by UV/Visible spectrophotometry; format: functional
In short: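 DPPH in methanol; antioxidant:DPPH molar ratio 0.25 for caffeic/dihydrocaffeic acids and their conjugates, 0.50 for p-coumaric, ferulic, sinapic acids and their conjugates. 10 min at 25 °C, absorbance at 516 nm. %RSA = (1−A/B)×100, B = methanol in place of sample. Triplicate, mean with standard error.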

[6] = tested on: Mel-Ab; assay: as §1; format: functional
[7] = target: T1, Tyrosinase (Agaricus bisporus); assay: Inhibition of mushroom tyrosinase using L-DOPA substrate at 100 uM incubated for 10 mins
In short: as §2

[8] = target: T2, Tyrosinase (Agaricus bisporus, UniProt O42713); assay: Inhibition of mushroom tyrosinase using L-DOPA substrate incubated for 10 mins
T2 sequence (O42713 whole entry): T1 sequence (whole entry)

Compound	Activity [1]	inhibition [2]	inhibition [4]	Activity [5]	further results
O=C(O)/C=C/c1ccc(O)c(O)c1 [CAFFEIC ACID]	Toxic	–	–	–	–
COc1cc(/C=C/C(=O)NC(Cc2ccccc2)C(=O)NO)cc(OC)c1O (centres undefined)	Non-toxic	Active	inactive	–	inhibition at 100 µM [3]: 30%
O=C(/C=C/c1ccc(O)cc1)NC(Cc1ccccc1)C(=O)NO (centres undefined)	–	inactive	Active	inactive	–
COc1cc(/C=C/C(=O)N2CCCC2C(=O)NO)cc(OC)c1O (centres undefined)	Non-toxic	Active	inactive	Active	inhibition at 100 µM [3]: 30%
O=C(NO)C1CCCN1C(=O)/C=C/c1ccc(O)c(O)c1 (centres undefined)	Non-toxic	Active	Active	Active	inhibition at 100 µM [3]: 30%
O=C(O)CCc1ccc(O)c(O)c1	–	inactive	–	–	–
COc1cc(/C=C/C(=O)N2CCCC2C(=O)NO)ccc1O (centres undefined)	Non-toxic	Active	inactive	Active	–
O=C(NO)C1CCCN1C(=O)CCc1ccc(O)c(O)c1 (centres undefined)	–	inactive	inactive	–	–
OC[C@H]1O[C@@H](Oc2ccc(O)cc2)[C@H](O)[C@@H](O)[C@@H]1O	–	–	–	–	inhibition [6]: Active
O=C(O)/C=C/c1ccc(O)cc1	–	inactive	–	inactive	–
COc1cc(/C=C/C(=O)NC(Cc2ccccc2)C(=O)NO)ccc1O (centres undefined)	Non-toxic	Active	inactive	Active	inhibition [6]: inactive
O=C(CCc1ccc(O)c(O)c1)NC(Cc1ccccc1)C(=O)NO (centres undefined)	–	inactive	inactive	–	–
COc1cc(/C=C/C(=O)O)ccc1O	–	–	inactive	Active	–
CC(=O)N1CCCC1C(=O)NO (centres undefined)	–	–	–	–	inhibition [7]: 5%
COc1cc(/C=C/C(=O)O)cc(OC)c1O	–	–	inactive	–	–
CC(=O)NC(Cc1ccccc1)C(=O)NO (centres undefined)	–	–	–	–	inhibition [7]: 6%
O=C(NO)C1CCCN1C(=O)/C=C/c1ccc(O)cc1 (centres undefined)	–	inactive	Active	inactive	–
NC(=O)C(Cc1ccccc1)NC(=O)OCc1cc(=O)c(O)co1 (centres undefined)	–	–	–	–	IC50 [8]: 4.2 µM
O=C(/C=C/c1ccc(O)c(O)c1)NC(Cc1ccccc1)C(=O)NO (centres undefined)	Non-toxic	Active	Active	–	inhibition [6]: Active; IC50 [8]: 4.9 µM
